# Reference: paper PMC5909786 (Drug Design, Development and Therapy, 2018)
# How the values were obtained:
# [1] = tested on: Raji cells; assay: In vitro cytotoxicity; format: cell-based, human; conditions: Raji cells versus Raji/VCR cells, MTT, 72 hours
# [2] = Systemic toxicity; format: in vivo, BALB/c nude mice; conditions: tumor-bearing mice, after 3 weeks of administration
# Summary of the method: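 BALB/c nude mice (4–6 weeks, 18–22 g) carried subcutaneous right-flank xenografts of vincristine-resistant Raji cells (5×10^7 cells in 100 μL PBS). Mice were randomised into groups of six and dosed intravenously twice a week for 3 weeks with PBS control or test formulations (10 mg/kg drug). Body weight was recorded as a systemic toxicity read-out.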
# [3] = tested on: Raji/VCR cell bearing BALB/c nude mice; assay: In vivo antitumor activity; conditions: 10 mg/kg of VCR intravenously twice a week for 3 weeks, n=6
# [4] = In vivo tissue distribution; set-up: species or system Raji/VCR cell bearing BALB/c nude mice; conditions: 10 mg/kg of VCR intravenous
smiles,measurement,setting,value
"CC[C@]1(O)C[C@H]2CN(CCc3c([nH]c4ccccc34)[C@@](C(=O)OC)(c3cc4c(cc3OC)N(C=O)[C@H]3[C@@](O)(C(=O)OC)[C@H](OC(C)=O)[C@]5(CC)C=CCN6CC[C@]43[C@@H]65)C2)C1 [Free VCR, vincristine]",In vitro cytotoxicity (in words),[1],higher cytotoxicity in Raji cells than Raji/VCR cells
same,Body weight (in words),[2],reduction in body weight
same,Tumor volume / tumor growth (in words),[3],not statistically different from the negative control
same,Drug distribution over time (in words),[4],rapidly reached a high level during the first few hours and reduced over time
